Screening data deposited in PubChem by several laboratories.
Shown are actives, neighbours in structure and some others; about 4% of the full set was active somewhere.
KCNK3 inh: human KCNK3 channel inhibitors, primary screen, CHO cells, FluxOR thallium flux, B-score. Potassium channel subfamily K member 3 (Homo sapiens), O14649. FluxOR fluorescence; stronger effect = lower value. B-score at 10 µM. 340,000 tested, 0.84% active;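 active means B-score under library mean minus 4 SD, starting fluorescence ratio at most library mean plus 5 SD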;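 further: more negative B-score means stronger inhibition of thallium flux through KCNK3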
KCNK9 inh: KCNK9 potassium channel inhibitors, primary screen, HEK293 cells, thallium flux; B-score at 10 µM; AID 488922, 2010; 310,000 tested, 1.2% active; Potassium channel subfamily K member 9 (Homo sapiens), Q9NPC2; FluxOR thallium flux fluorescence; stronger effect = lower value;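 active means ratio B-score over 3 SD below the library mean, with starting fluorescence within 5 SD of its mean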;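 further: negative B-score means less thallium flux so channel inhibition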
hERG rescue: hERG rescue from dofetilide block, primary screen, cell-based, CHO-hERG, FluxOR thallium flux, dofetilide IC70; 310,000 tested, 0.51% active; activation (rescue from dofetilide block), less the hit threshold, % at 10 µM; Voltage-gated inwardly rectifying potassium channel KCNH2 (Homo sapiens), Q12809; dofetilide IC70 present;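 active means activation above the mean of controls blocked by dofetilide plus 5 SD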;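 further: thallium influx through hERG after potassium depolarization seen as dye fluorescence rise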
KCNQ1 pot: potentiators or activators of KCNQ1 channel, primary screen, cell-based, thallium flux, high-throughput | CHO-K1 KCNQ1, thallium flux FluxOR fluorescence; stronger effect = higher value | B-score at 10 µM | 310,000 tested, 0.35% active;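 active means fluorescence ratio B-score, a plate-corrected score, at least three library SD, with initial intensity B-score within 5 SD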
Target sequence (P51787 whole entry, looked up): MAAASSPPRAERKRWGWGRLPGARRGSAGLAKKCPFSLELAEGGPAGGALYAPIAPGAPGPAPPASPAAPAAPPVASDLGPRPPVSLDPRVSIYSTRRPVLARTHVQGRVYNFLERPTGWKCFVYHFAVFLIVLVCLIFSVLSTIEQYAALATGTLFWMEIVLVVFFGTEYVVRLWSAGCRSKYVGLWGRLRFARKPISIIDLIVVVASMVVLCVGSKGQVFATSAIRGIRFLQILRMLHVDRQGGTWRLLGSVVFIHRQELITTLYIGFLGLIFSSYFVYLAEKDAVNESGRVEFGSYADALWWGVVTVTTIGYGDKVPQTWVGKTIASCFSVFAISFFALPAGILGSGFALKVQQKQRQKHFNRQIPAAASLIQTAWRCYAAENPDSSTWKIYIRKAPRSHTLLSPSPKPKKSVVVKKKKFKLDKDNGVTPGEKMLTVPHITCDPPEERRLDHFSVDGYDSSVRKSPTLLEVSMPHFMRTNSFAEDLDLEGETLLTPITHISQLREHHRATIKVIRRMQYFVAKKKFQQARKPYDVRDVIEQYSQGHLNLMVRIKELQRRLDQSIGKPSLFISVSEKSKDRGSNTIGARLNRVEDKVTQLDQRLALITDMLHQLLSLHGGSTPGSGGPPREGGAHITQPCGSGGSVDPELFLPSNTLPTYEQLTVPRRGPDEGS
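assay system = CHO-K1 cells stably expressing KCNQ1 | medium = assay buffer, equal DMSO in all wells | timing = 37 °C overnight plating, 90-min dark dye load, 20-min compound pretreatment | measured by = kinetic FluxOR thallium fluorescence, 10-s 1-Hz baseline, 110-s post-stimulus read | measure = fluorescence change relative to baseline, converted to B score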
PHOSPHO1 block: PubChem AID 1565. Phosphoethanolamine/phosphocholine phosphatase (Homo sapiens), Q8TCT1. recombinant PHOSPHO1, absorbance phosphatase assay. inhibition, % at 13.3 µM. 290,000 tested, 1.1% active; in the data active means inhibition above about 60%
KCNQ1 block: inhibitors of human KCNQ1 channel, primary screen, cell-based, thallium flux, high-throughput; AID 2642, 2010; CHO-K1 KCNQ1, FluxOR thallium flux fluorescence; stronger effect = higher value; 310,000 tested, 1.3% active; B-score at 10 µM; Potassium voltage-gated channel subfamily KQT member 1 (Homo sapiens), P51787;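 active means compounds whose thallium flux B-score, printed positive for inhibition, exceeds three library SD while starting fluorescence stays within three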;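 further: channel opened by potassium depolarization with thallium stimulus after 20 min compound exposure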
Large screens that a line does not name were inactive.

CCN(CC)S(=O)(=O)c1ccc(-c2csc(C)n2)cc1	none
C=CCn1c(COc2ccccc2-c2ccccc2)nnc1SCC(=O)NC(=O)NCc1ccco1	none
COc1cccc(CN2C(=O)c3cccc(N)c3C2=O)c1	none
CCn1nc(NS(=O)(=O)c2ccc([N+](=O)[O-])cc2)c2cc3cccc(C)c3nc21	KCNQ1 block 9
COc1ccc(C(=O)c2no[n+]([O-])c2C(=O)c2ccc(OC)cc2)cc1	none
S=c1nc(-c2ccccc2)n(CCCN2CCOCC2)c2c1CCCC2	hERG rescue 6.8
COc1cccc(OC)c1C(=O)NC(=O)Nc1c(C)cccc1C	none
CN(/N=C/c1cc(Cl)cc(Cl)c1O)C(=S)NC(C)(C)C	KCNQ1 block 13
CCN1CCN(Cc2ccc(NC(=O)c3cc(NC(=O)c4cncc(-c5cccs5)c4)cc(OC)c3)cc2C(F)(F)F)CC1	KCNQ1 block 8 (no result: KCNK3 inh)
CC1(C)CC(=O)C=C(Nc2ccccc2C#N)C1	none
CSc1nc2c(c(=O)[nH]1)C(c1ccc(C(F)(F)F)cc1)CC(=O)N2 (centres undefined)	none
CCOC(=O)Cn1c(-c2ccccc2)cc(SC)c(C#N)c1=O	none
CCCC(=O)Nc1cccn(Cc2ccccc2Br)c1=O	none
Cc1c(CC(=O)O)c(=O)oc2c(C)c(OCc3ccccc3Br)ccc12	none
COc1cc(OC)c(C(=O)NC23CC4CC(CC(C4)C2)C3)cc1OC	none
CCN(CC)CC(O)COc1ccccc1C(=O)CCc1ccccc1 (centres undefined)	none
O=C(Cn1cnc2ccccc2c1=O)N1CCN(Cc2ccc3c(c2)OCO3)CC1	none
Cc1ccc(-c2cc(-c3ccc(C)cc3O)[nH]n2)cc1	none (no result: PHOSPHO1 block)
Cc1ccccc1C(=O)Nc1ccc(-c2nc3ccc(C(=O)c4ccccc4)cc3[nH]2)cc1	KCNQ1 block 6
COc1ccc2nc(N)sc2c1	none
CCCc1c(C)nc2c(OC)cccc2c1SCC(=O)O	hERG rescue 4.7
CCOc1ccccc1NC(=O)CN1CCC(C(=O)c2ccc(F)cc2)CC1	KCNK9 inh -7.1
COC(=O)C1=C(C)N=C2SCCC(=O)N2C1/C=C/c1ccccc1 (centres undefined)	KCNK3 inh -8.92
Cc1nonc1OCCNCc1c(C(=O)N(C)C)nc2ccc(Cl)cn12	none
N#Cc1nc(-c2ccccc2Cl)oc1NCc1ccco1	KCNK9 inh -7.5
O=C(COc1ncnc2ccccc12)NCC1CCCO1 (centres undefined)	none
O=C(Cc1ccc(F)cc1)N/N=C/c1ccccn1	none
Cc1nc(N)sc1-c1csc(N(C)c2ccc(O)cc2)n1	PHOSPHO1 block 85
CCCCCc1nnc(NC(=O)Cc2ccc([N+](=O)[O-])cc2)s1	none
CCN(CC(=O)Nc1ccccc1OC)C(=O)c1cc(-c2ccccc2)nn1-c1ccccc1	KCNQ1 block 7 (no result: PHOSPHO1 block)
O=C(CN(Cc1ccc(F)cc1)C(=O)c1ccco1)NCc1ccc(F)cc1	none
Cc1c(NS(=O)(=O)c2cc(C(=O)NCc3cccnc3)ccc2Cl)c(=O)n(-c2ccccc2)n1C	none (no result: KCNK9 inh, hERG rescue, KCNQ1 pot, PHOSPHO1 block, KCNQ1 block)
CC(=O)c1cccc(NC(=O)N2CCOCC2)c1	none
CCN(CC)S(=O)(=O)c1ccc(C(=O)OCCN2C(=O)c3cccc4c(N5CCOCC5)ccc(c34)C2=O)cc1	KCNQ1 block 6
O=C(NNC(=S)NC(=O)c1cccnc1)c1ccc(F)cc1	PHOSPHO1 block 85.0
CCOC(=O)Cc1csc(NC(=O)c2cc(-c3ccncc3)nc3ccccc23)n1	none (no result: KCNK9 inh, hERG rescue, KCNQ1 pot, PHOSPHO1 block, KCNQ1 block)
CCCn1c(=O)c2ccccc2n2c(SCC(=O)c3ccccc3)nnc12	none
O=C(CN(C(=O)Cn1nnc(-c2ccc(F)cc2)n1)c1cccc(F)c1)NC1CCCC1	none
COc1ccc(C=NNC(=O)c2ccccc2OCc2ccc(F)cc2)c(OC)c1	KCNK3 inh -9.9 (no result: KCNK9 inh, hERG rescue, KCNQ1 pot, PHOSPHO1 block, KCNQ1 block)
CCC(c1nnnn1Cc1ccc(OC)cc1)N1CCN(C(=O)c2ccco2)CC1 (centres undefined)	none
CC[n+]1ccc(/C=C/c2c[nH]c3ccccc23)cc1	KCNQ1 block 10
O=C(OCC(=O)N1CCN(C(=O)c2ccco2)CC1)c1ccc(Cl)nc1	none (no result: KCNK9 inh, hERG rescue, KCNQ1 pot, PHOSPHO1 block, KCNQ1 block)
CSCCC(NS(=O)(=O)c1ccc(Cl)cc1)C(=O)OCC(=O)c1c(C)[nH]c2ccccc12 (centres undefined)	none
O=C(NC12CC3CC(CC(C3)C1)C2)c1cccc(OC(F)F)c1	none
Cc1ccc(NC(=O)CCNS(=O)(=O)c2ccc3c(c2)CCC(=O)N3)cc1F	PHOSPHO1 block 70.2
Cn1cc(C(=O)NC2CCCCCCC2)c(=O)c2cc(S(=O)(=O)N3CCCC3)ccc21	none
O=[N+]([O-])c1cccc(/C=N/Nc2cc(Cl)nc(-c3ccccc3)n2)c1	KCNK3 inh -10.4, KCNQ1 block 12
CCN(C(=O)COC(=O)c1cc(S(=O)(=O)Nc2c(C)n(C)n(-c3ccccc3)c2=O)ccc1Cl)C1CCCCC1	none
CCCc1ccc(C2C3=C(CC(C)(C)CC3=O)NC3=C2C(=O)c2ccccc23)cc1 (centres undefined)	KCNQ1 block 9
CC(NC(=O)CCCN1C(=O)c2ccccc2C1=O)c1ccc2c(c1)CCCC2 (centres undefined)	none
CC(=O)NCCC(=O)Nc1ccc(C)c(F)c1	hERG rescue 5.4
O=C(NCCO)c1ccc2nc(-c3ccco3)c(-c3ccco3)nc2c1	PHOSPHO1 block 74
CCCn1c(/C=C/c2ccccc2)nc2ccccc21	none
Cc1cnc(C(=O)Oc2c(C)ccc(C)c2C)cn1	PHOSPHO1 block 141
Cc1ccc(N2C(=O)CC(Sc3ncn[nH]3)C2=O)cc1C (centres undefined)	PHOSPHO1 block 105
CCC(C(=O)NCCC(C)C)n1ccc2cc(S(=O)(=O)N3CCCCC3)ccc21 (centres undefined)	PHOSPHO1 block 63
CCOC(=O)c1ccc(Cl)c(NC(=O)c2ccc(-c3ccccc3)cc2)c1	PHOSPHO1 block 66.1
CC1CCCCC1NCC(=O)NCc1ccc(F)cc1 (centres undefined)	hERG rescue 4.7
O=[N+]([O-])c1ccccc1/C=C/C=N/n1c(-c2ccccc2)n[nH]c1=S	none
Cc1cc(C(=O)CSc2nnc(-c3ccc(Cl)cc3)n2CC2CCCO2)c(C)n1C (centres undefined)	none
CCS(=O)(=O)Nc1ccc2c(c1)OCO2	none
COc1cc2c(c(O)c1OC)-c1c(cc(OC)c(OC)c1O)[C@@H](OC(=O)c1ccccc1)[C@@](C)(O)[C@@H](C)[C@@H]2OC(C)=O	hERG rescue 4.7 (no result: KCNK3 inh)
Cc1ccccc1-c1cc(C(=O)Nc2sc(C(=O)OC(C)C)c(C)c2C#N)c2ccccc2n1	KCNQ1 block 10
O=C(O)C1=C[C@H](c2ccc(Br)cc2)C[C@H](OCc2ccc(CO)cc2)O1	none
Cc1nc(N2CCN(c3ccccn3)CC2)c2c(C)c(C(=O)Nc3c(F)cc(F)cc3Br)sc2n1	KCNQ1 block 6
O=Cc1s/c(=N\S(=O)(=O)c2ccccc2)n(CCCCl)c1Cl	hERG rescue 7.4
